pKi: −log10 of the molar value. The source made the active and inactive calls. No cut-off for these calls is given here.
What was measured:
[1] = molecular target: Telomerase reverse transcriptase (Homo sapiens) (UniProt O14746); assay: Inhibition of telomerase in human HT-29 cells at 20 uM incubated for 48 hrs by TRAP assay; assay type: cell-based
In short: (§1)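 Mycoplasma-tested PC3 or HT-29 cells in RPMI-1640/10% FBS were exposed to a final 20 μM for 48 h. Cells were lysed in CHAPS/glycerol Tris buffer (pH 7.5), and 5 μg extract protein was used for TS-primer elongation (30 min, 37 °C) followed by CX-primer/Taq PCR for 30 cycles. Products were run on 12% nondenaturing PAGE with SYBR Green I densitometry. Quadruplicate; mean ± SEM; t-test.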

PC-3 = assay: Effect on telomerase mRNA expression in human PC3 cells at 20 uM incubated for 48 hrs by real-time RT-PCR analysis; assay type: ADME, cell-based; conditions: pc-3, 48 h
In short: (§2)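 PC3 and HT-29 cells were grown in RPMI-1640 with 10% FBS at 37 °C under 5% CO2, after mycoplasma testing. Cells were exposed to a final 20 μM for 48 h. hTERT mRNA was measured and normalized to 18S RNA, with standard curves from serial cDNA dilutions (1:40–1:320). Runs were done in quadruplicate; results are mean ± SEM, compared by Student's t-test.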

HT-29 = assay: Effect on telomerase mRNA expression in human HT-29 cells at 20 uM incubated for 48 hrs by real-time RT-PCR analysis; assay type: ADME, cell-based; conditions: ht-29, 48 h; in short: as §2
[2] = molecular target: Telomerase reverse transcriptase (Homo sapiens) (UniProt O14746); assay: Inhibition of telomerase in human PC3 cells at 20 uM incubated for 48 hrs by TRAP assay; assay type: cell-based; conditions: PC-3; in short: as §1
Carbonic anhydrase 9 = Carbonic anhydrase 9 (Homo sapiens, UniProt Q16790); assay: Inhibition of human CA9 pre-incubated for 15 mins by stopped flow CO2 hydrase assay

Chain of Telomerase reverse transcriptase (Homo sapiens) (O14746 whole entry): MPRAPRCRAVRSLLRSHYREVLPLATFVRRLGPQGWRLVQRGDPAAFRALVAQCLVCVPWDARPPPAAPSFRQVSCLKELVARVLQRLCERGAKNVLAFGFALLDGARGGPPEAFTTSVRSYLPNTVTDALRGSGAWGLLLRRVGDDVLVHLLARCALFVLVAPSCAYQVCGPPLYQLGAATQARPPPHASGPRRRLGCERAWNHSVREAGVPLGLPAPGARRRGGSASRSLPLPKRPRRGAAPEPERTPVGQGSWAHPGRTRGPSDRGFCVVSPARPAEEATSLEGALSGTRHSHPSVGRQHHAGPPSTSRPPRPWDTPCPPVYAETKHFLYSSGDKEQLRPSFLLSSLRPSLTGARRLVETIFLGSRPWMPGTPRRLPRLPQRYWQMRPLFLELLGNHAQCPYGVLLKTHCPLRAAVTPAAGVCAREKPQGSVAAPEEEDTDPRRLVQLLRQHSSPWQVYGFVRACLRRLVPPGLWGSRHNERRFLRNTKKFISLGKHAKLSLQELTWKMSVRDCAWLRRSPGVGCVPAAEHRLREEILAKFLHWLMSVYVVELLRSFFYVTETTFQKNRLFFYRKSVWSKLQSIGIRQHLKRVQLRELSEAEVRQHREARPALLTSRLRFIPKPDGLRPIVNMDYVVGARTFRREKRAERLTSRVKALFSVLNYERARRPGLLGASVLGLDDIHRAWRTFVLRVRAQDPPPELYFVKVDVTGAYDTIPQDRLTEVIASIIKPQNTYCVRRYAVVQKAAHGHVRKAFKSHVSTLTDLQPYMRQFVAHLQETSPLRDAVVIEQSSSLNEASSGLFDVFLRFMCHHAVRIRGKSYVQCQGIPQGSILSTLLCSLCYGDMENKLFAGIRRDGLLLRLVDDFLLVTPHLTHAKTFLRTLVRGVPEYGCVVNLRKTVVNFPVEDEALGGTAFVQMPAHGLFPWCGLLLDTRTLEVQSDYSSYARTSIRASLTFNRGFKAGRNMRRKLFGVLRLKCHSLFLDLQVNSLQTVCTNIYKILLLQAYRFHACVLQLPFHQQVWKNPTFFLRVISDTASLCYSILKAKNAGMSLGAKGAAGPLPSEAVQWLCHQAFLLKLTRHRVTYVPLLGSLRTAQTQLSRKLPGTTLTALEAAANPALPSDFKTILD

In the case of `Cc1cn([C@H]2C[C@H](n3cc(CNC(=O)c4ccc(S(N)(=O)=O)cc4)nn3)[C@@H](CO)O2)c(=O)[nH]c1=O`, the inhibition [1] was “inactive”, the Activity (PC-3) was “Non-Toxic” and the Activity (HT-29) was “Non-Toxic”. The inhibition [2] was “inactive”.

For `Cc1cn([C@H]2C[C@H](n3cc(COC(=O)c4ccc(Cl)c(S(N)(=O)=O)c4)nn3)[C@@H](CO)O2)c(=O)[nH]c1=O`, the pKi (Carbonic anhydrase 9) was 6.62.

For `Cc1cn([C@H]2C[C@H](n3cc(C[Se]c4ccc(NC(=S)Nc5cccc(S(N)(=O)=O)c5)cc4)nn3)[C@@H](CO)O2)c(=O)[nH]c1=O`, the inhibition [1] was “Active”, the Activity (PC-3) was “Non-Toxic” and the Activity (HT-29) was “Non-Toxic”. The inhibition [2] was “Active”.

With `Cc1cn([C@H]2C[C@H](n3cc(COC(=O)c4ccc(S(N)(=O)=O)cc4)nn3)[C@@H](CO)O2)c(=O)[nH]c1=O` the inhibition [1] was “inactive”, the Activity (PC-3) was “Non-Toxic” and the Activity (HT-29) was “Non-Toxic”. The inhibition [2] was “inactive”.

In the case of `Cc1cn([C@H]2C[C@H](n3cc(COc4ccc(S(N)(=O)=O)cc4)nn3)[C@@H](CO)O2)c(=O)[nH]c1=O`, the inhibition [1] was “Active”, the Activity (PC-3) was “Non-Toxic” and the Activity (HT-29) was “Non-Toxic”. The inhibition [2] was “Active”.
